ChEMBL document CHEMBL4177577, “Lipophilic methylene violet analogues as modulators of mitochondrial function and dysfunction” (Bioorg Med Chem, 2017)
Activity calls are given as the source filed them. The calls are words filed in the database; no cut-off is given here.

Legend:
[1] = Cytotoxicity in human Friedreich's ataxia lymphocytes assessed as reduction in cell viability at 2.5 uM incubated for 24 hrs by Live/Dead cell viability assay; type: cell-based; conditions: friedreich's ataxia lymphocyte
Procedure, shortened: (§1)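 FRDA lymphocytes (5×10^5 cells/mL) were kept in glucose-free medium (25 mM galactose) with compound at 37 °C and 5% CO₂ for 24 or 48 h. Cells were washed, stained with 0.1 μM calcein AM (live) and 0.2 μM EthD-1 (dead) for 15 min at 37 °C and analysed by flow cytometry (10,000 events). Duplicates were run in two independent runs.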

[2] = Cytotoxicity in human Friedreich's ataxia lymphocytes assessed as reduction in cell viability at 2.5 uM incubated for 48 hrs by Live/Dead cell viability assay; type: cell-based; conditions: friedreich's ataxia lymphocyte; procedure, shortened: as §1
[3] = tested on: Friedreich's ataxia lymphocyte; test: Inhibition of ROS generation in human Friedreich's ataxia lymphocytes at 250 and 2500 nM incubated for 16 hrs by DCFH-DA staining based FACS method; type: functional, cell-based
Procedure, shortened: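 FRDA lymphocytes (GM15850; 5×10^5 cells/mL) were pretreated with compound for 16 h at 37 °C, then exposed to 5 mM diethyl maleate for 80 min to deplete glutathione. Cells were loaded with 10 μM DCFH-DA in PBS with 20 mM glucose for 25 min at 37 °C and DCF was read by flow cytometry (10,000 events). Median fluorescence is given as % of the DEM-treated control; duplicates in two runs.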

[4] = tested on: Friedreich's ataxia lymphocyte; test: Cytoprotection against rotenone-induced cytotoxicity in human Friedreich's ataxia lymphocytes assessed as increase in cell viability at 0.25 and 2.5 uM pre-incubated for 12 hrs in glucose-free media followed by rotenone challenge for 24 hrs by Live/Dead cell viability assay; type: functional, cell-based
Procedure, shortened: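 FRDA lymphocytes (5×10^5 cells/mL) in glucose-free medium with 25 mM galactose were pretreated with compounds at 37 °C, then exposed to 50 nM rotenone for 24 h. Cells were stained with 0.1 μM calcein AM and 0.2 μM EthD-1 for 15 min at 37 °C and run on flow cytometry (10,000 events). Live cells are given as % of control; two independent runs in duplicate.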

Bos taurus = organism: Bos taurus; test: Effect on NADH-ubiquinone oxidoreductase in bovine heart submitochondrial particles assessed as induction of electron flow from complex-1 by measuring NADH oxidation at 5 uM in presence of 50 nM rotenone using NADH and coenzyme Q1 by spectrophotomery
Procedure, shortened: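 Submitochondrial particles (30 μg/mL) were preincubated 5 min at 30 °C with compound in 50 mM phosphate buffer, pH 7.4, with 0.25 M sucrose, 1 mM MgCl₂, 2 μM antimycin A and 2 mM KCN. The reaction was started with 75 μM NADH plus 15 μM coenzyme Q₁, and NADH loss was followed at 340 nm. Values are the mean of two independent experiments in duplicate.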

[5] = tested on: Friedreich's ataxia lymphocyte; test: Increase in ATP level in human Friedreich's ataxia lymphocytes at 0.1 uM incubated for 24 hrs by luminescence based assay; type: functional, cell-based
Procedure, shortened: (§2)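 Lymphocytes (2×10^5 cells/mL) were treated with compound at final 0.1, 0.5 or 5 μM (DMSO <0.5%) in glucose-free medium (25 mM galactose) for 24 h at 37 °C. Total intracellular ATP was read by a bioluminescence kit and given as % of untreated control. Data are the mean of at least three independent experiments.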

[6] = tested on: Friedreich's ataxia lymphocyte; test: Increase in ATP level in human Friedreich's ataxia lymphocytes at 0.5 uM incubated for 24 hrs by luminescence based assay; type: functional, cell-based; procedure, shortened: as §2
[7] = Reduction in ATP level in human Friedreich's ataxia lymphocytes at 5 uM incubated for 24 hrs by luminescence based assay; type: ADME, cell-based; conditions: friedreich's ataxia lymphocyte; procedure, shortened: as §2
[8] = Induction of mitochondrial membrane potential preservation in human Friedreich's ataxia lymphocytes assessed as JC1 dye monomer level at 5 uM pre-incubated for 16 hrs by JC1 staining based assay (reference value: 10.1%)
[9] = Induction of mitochondrial membrane potential preservation in human Friedreich's ataxia lymphocytes assessed as JC1 dye aggregates level at 5 uM pre-incubated for 16 hrs by JC1 staining based assay (reference value: 69.8%)
[10] = tested on: Friedreich's ataxia fibroblast (Homo sapiens); test: Cytoprotection against buthionine sulfoximine-induced cytotoxicity in human Friedreich's ataxia fibroblasts assessed as increase in cell viability at 25 to 1000 nM pre-incubated before buthionine sulfoximine challenge for 48 hrs by Live/Dead cell viability assay
[11] = tested on: Friedreich's ataxia lymphocyte; test: Effect on ATP level in human Friedreich's ataxia lymphocytes at 100 to 5000 nM incubated for 24 hrs by luminescence based assay; type: functional, cell-based; procedure, shortened: as §2
[12] = tested on: Friedreich's ataxia lymphocyte; test: Effect on ATP level in human Friedreich's ataxia lymphocytes at 100 nM incubated for 24 hrs by luminescence based assay; type: functional, cell-based; procedure, shortened: as §2

SMILES | Activity [1] | Activity [2] | ROS generation inhibition (qualitative) [3] | Activity [4] | Activity (Bos taurus) | Activity [5] | Activity [6] | Activity [7] | Activity [8] [%] | Activity [9] [%] | Activity [10] | Activity [11] | Activity [12]
CCCCCCCCCCCCCCCN(CCCC)c1ccc2nc3ccc(=O)cc-3sc2c1 | Non-Toxic | Non-Toxic | Dose-dependent effect | Active | Active | Active | Active | Toxic | 10.6 | 89.3 | Dose-dependent effect |  | 
CCCCCCCCCCCCCCCN(CCCCCCCCCCCCCCC)c1ccc2nc3ccc(=O)cc-3sc2c1 | Non-Toxic | Non-Toxic | Active | Active |  |  |  |  | 11.7 | 88.2 | Dose-dependent effect | inactive | 
CCCCN(CCCC)c1ccc2nc3ccc(=O)cc-3sc2c1 |  | Toxic | Active | Active |  |  |  |  | 25.6 | 74.2 | Dose-dependent effect |  | inactive
CN(C)c1ccc(C(=C2C=CC(=[N+](C)C)C=C2)c2ccc(N(C)C)cc2)cc1.[Cl-] [GENTIAN VIOLET] |  |  | Active | Active | Active |  |  |  | 27.3 | 72.6 |  |  | inactive
CN(C)c1ccc2nc3ccc(N(C)C)cc3[s+]c2c1.[Cl-] [METHYLENE BLUE ANHYDROUS] | Toxic | Toxic |  |  |  |  |  |  | 58.1 | 41.7 |  |  | 
CN(C)c1ccc2nc3ccc(=[N+](C)C)cc-3sc2c1 |  |  |  | Active | Active |  |  |  |  |  |  |  | inactive
CCCCCCCCCCN(CCCCCCCCCC)c1ccc2nc3ccc(=O)cc-3sc2c1 | Non-Toxic | Non-Toxic | Active | Active |  |  |  |  | 14.3 | 85.7 | Dose-dependent effect | inactive | 
CCCCCCCCCCCCCCCN(C)c1ccc2nc3ccc(=O)cc-3sc2c1 | Non-Toxic | Non-Toxic | Dose-dependent effect | Active |  | Active | Active | Toxic | 14.7 | 85.2 | Dose-dependent effect |  | 
